Active and inactive are the calls of the source. The rule behind the calls is not given here.
Legend:
A549 = test: Cytotoxicity against human A549 cells assessed as reduction in cell viability by sulforhodamine B assay; format: functional, cell-based
Outline: (§1)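 Cells were kept in RPMI-1640 with 10% FBS, 2 mM L-glutamine, 50 μM β-mercaptoethanol and penicillin/streptomycin, at 37 °C in 5% CO2. SRB assay used 100, 10, 1, 0.1 and 0.01 μM, each in triplicate. Percent inhibition was calculated against solvent control OD. IC50 came from Logit curve fitting and is the mean of three independent experiments.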

Candida tropicalis = test: Antifungal activity against clinical strain Candida tropicalis by microplate reader assay; format: functional
Outline: (§2)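 Broth microdilution read by optical density at 630 nm. MIC80 is the first well with about 80% less growth than the drug-free well. Each concentration was run in three replicate wells, and values are means of three independent experiments.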

Candida parapsilosis = test: Antifungal activity against clinical strain Candida parapsilosis by microplate reader assay; format: functional; conditions: Lodderomyces parapsilosis; outline: as §2
MCF7 = test: Cytotoxicity against human MCF7 cells assessed as reduction in cell viability by sulforhodamine B assay; format: functional, cell-based; outline: as §1
HCT-116 [1] = test: Cytotoxicity against human HCT-116 cells assessed as reduction in cell viability by sulforhodamine B assay; format: functional, cell-based; outline: as §1
Bel-7402 [2] = test: Cytotoxicity against human Bel-7402 cells assessed as reduction in cell viability by sulforhodamine B assay; format: functional, cell-based; outline: as §1
SPC-A4 = test: Cytotoxicity against human SPC-A4 cells assessed as reduction in cell viability by sulforhodamine B assay; format: functional, cell-based; outline: as §1
HCT-116 [3] = test: Induction of apoptosis in human HCT-116 cells assessed as decrease in viable cells measured upto 2 times of IC50 concentration by annexin V staining based flow cytometry analysis; format: functional, cell-based
Outline: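 HCT-116 cells treated with vehicle or three compound concentrations, collected, and stained with Annexin V-FITC and propidium iodide in the dark at 4 °C. Flow cytometry quadrants: Q4 live, Q3 early apoptotic, Q2 late apoptotic, Q1 necrotic. n = 3; ANOVA vs vehicle.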

CCRF S-180 [4] = test: Antitumor activity against mouse S-180 cells implanted in KM mouse assessed as tumor growth inhibition at 5 mg/kg, IG administered everyday for 7 days relative to control; format: functional; conditions: CCRF S-180, po, 168 h, time 7 day, read-out: TGI
Outline: (§3)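 S-180 or H22 cells, about 2.5 × 10⁶ per mouse, injected s.c. in the right axilla of wild-type KM mice. Randomized after 24 h and dosed intragastrically for 7 days; sacrificed 24 h after the last dose. TGI = (W_C − W_T)/W_C × 100% from average tumor weight. n = 8; one-way ANOVA vs vehicle.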

CCRF S-180 [5] = test: Antitumor activity against mouse S-180 cells implanted in KM mouse assessed as tumor growth inhibition at 50 mg/kg, IG administered everyday for 7 days relative to control; format: functional; conditions: CCRF S-180, po, 168 h, time 7 day, read-out: TGI; outline: as §3
H22 = test: Antitumor activity against mouse H22 cells implanted in KM mouse assessed as tumor growth inhibition at 5 mg/kg, IG administered everyday for 7 days relative to control; format: functional; conditions: H22, po, 168 h, time 7 day, read-out: TGI; outline: as §3
Bel-7402 [6] = test: Antitumor activity against human Bel-7402 cells implanted in BALB/c-nu mouse assessed as tumor growth inhibition at 5 mg/kg, IG administered everyday for 7 days relative to control; format: functional; conditions: Bel-7402, po, 168 h, time 7 day, read-out: TGI
Mus musculus [7] = test: Immunomodulatory activity in cyclophosphamide-immunosuppressed KM mouse assessed as improved in phagocytosis function in at 50 to 500 mg/kg, IG once daily measured after 14 days; format: functional, organism-based; conditions: dose 50-500 mg/kg, time 14.0 day
Outline: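 KM mice dosed intragastrically once daily for 14 days at 5, 50 or 500 mg/kg; vehicle 0.5% CMC-Na. CTX 50 mg/kg i.p. on days 7, 9 and 11. 1 h after the last dose, 25% Indian ink given i.v. at 0.1 mL/10 g. Blood (20 µL) taken at 2 and 10 min, lysed in 2 mL water, OD 680 nm read. K and α calculated with body, liver and spleen weights. n = 8.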

HCT-116 [8] = test: Induction of apoptosis in human HCT-116 cells assessed as apoptotic nuclei cells measured upto 2 times of IC50 concentration for 24 hrs by Hoechst staining method; format: functional, cell-based
Outline: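 HCT-116 cells treated with vehicle or three compound concentrations, then stained with Hoechst 33258. Nuclei examined by inverted fluorescence microscopy at ×400 in five random fields. Apoptotic cells expressed as % of cells counted. n = 3; ANOVA vs vehicle.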

Mus musculus [9] = test: Immunomodulatory activity in cyclophosphamide-immunosuppressed KM mouse assessed as improved thymus index in at 50 to 500 mg/kg, IG once daily measured after 14 days; format: functional, organism-based; conditions: dose 50-500 mg/kg, time 14.0 day
Outline: (§4)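 KM mice dosed intragastrically at 5, 50 or 500 mg/kg; vehicle 0.5% CMC-Na. After five doses, immunized i.p. with 0.2 mL 20% rabbit erythrocytes, and dosing continued for 8 days. CTX 30 mg/kg i.p. on days 2, 4 and 6 after immunization. 1 h after the last dose, spleen and thymus weighed; index in g/kg. n = 8.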

Mus musculus [10] = test: Immunomodulatory activity in cyclophosphamide-immunosuppressed KM mouse assessed as improved spleen index in at 50 to 500 mg/kg, IG once daily measured after 14 days; format: functional, organism-based; conditions: dose 50-500 mg/kg, time 14.0 day; outline: as §4

`C=C(C)CCC[C@]1(C)OC(=O)[C@]23CC[C@@H]4C(=CCC5C(C)(C)[C@@H](O[C@@H]6OC[C@@H](OS(=O)(=O)[O-])[C@H](O)[C@H]6O[C@@H]6O[C@H](C)[C@@H](O[C@@H]7OC[C@@H](O)[C@H](O[C@@H]8O[C@H](CO)[C@@H](O)[C@H](OC)[C@H]8O)[C@H]7O)[C@H](O)[C@H]6O)CC[C@@]54C)[C@]2(C)C[C@H](OC(C)=O)[C@@H]31.[Na+]` (stereo partly specified) was tested, and the IC50 (A549) was 1270 nM, the MIC80 (Candida tropicalis) was 8 µg/mL and the MIC80 (Candida parapsilosis) was 4 µg/mL. It also gave an IC50 (MCF7) of 2030 nM, an IC50 (HCT-116 [1]) of 1360 nM and an IC50 (Bel-7402 [2]) of 1450 nM. For the same compound, the IC50 (SPC-A4) was 1500 nM, the Activity (HCT-116 [3]) was “inactive” and the inhibition in vivo at 5 mg/kg (CCRF S-180 [4]) was 44.2%. For the same compound, the inhibition in vivo at 50 mg/kg (CCRF S-180 [5]) was 55.5%, the inhibition in vivo at 5 mg/kg (H22) was 40.1% and the inhibition in vivo at 5 mg/kg (Bel-7402 [6]) was 50.1%. The Activity (Mus musculus [7]) was “Active”, the Activity (HCT-116 [8]) was “Active” and the Activity (Mus musculus [9]) was “Active”. For the same compound, the Activity (Mus musculus [10]) was “Active”.

Source: ChEMBL document CHEMBL4811272, “A new sulfated triterpene glycoside from the sea cucumber Colochirus quadrangularis, and evaluation of its antifungal, antitumor and immunomodulatory activities” (Bioorg Med Chem, 2021)
